# ChEMBL document CHEMBL2401665, “Design, synthesis and biological studies of novel tubulin inhibitors” (Bioorg Med Chem Lett, 2013)
# Assays:
# MDA-MB-231 = assay: Cytotoxicity against hormone-independent human MDA-MB-231 cells assessed as growth inhibition by MTS assay; format: functional, cell-based
# Procedure, shortened: (§1)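 Cells seeded at 2,500 per well and exposed to a range of compound concentrations. Read-out is the MTS assay […]. IC50 is the mean of 3 independent experiments, each run in triplicate.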
# Tubulin = Tubulin (Sus scrofa, UniProt P02554+P02550); assay: Inhibition of porcine brain tubulin polymerization
# PC-3 = assay: Cytotoxicity against hormone-independent human PC3 cells assessed as growth inhibition by MTS assay; format: functional, cell-based; procedure, shortened: as §1
smiles,measurement,setting,value
COc1ccc2c(c1)CC(=O)N2Cc1cc(OC)c(OC)c(OC)c1,IC50,MDA-MB-231,193 nM
same,IC50,Tubulin,31.2 µM
same,IC50,PC-3,165 nM
COc1ccc2c(c1)n(C)c(=O)n2Cc1cc(OC)c(OC)c(OC)c1,IC50,MDA-MB-231,3030 nM
same,IC50,Tubulin,> 40 µM
same,IC50,PC-3,555 nM
COc1ccc2c(c1)C(=O)C(=O)N2Cc1cc(OC)c(OC)c(OC)c1,IC50,MDA-MB-231,935 nM
same,IC50,Tubulin,ND(Insoluble)
same,IC50,PC-3,318 nM
COc1ccc2c(c1)oc(=O)n2C(=O)c1cc(OC)c(OC)c(OC)c1,IC50,MDA-MB-231,> 20000 nM
same,IC50,PC-3,> 20000 nM
COc1ccc2c(c1)[nH]c(=O)n2Cc1cc(OC)c(OC)c(OC)c1,IC50,MDA-MB-231,52.8 nM
same,IC50,Tubulin,16.4 µM
same,IC50,PC-3,44.2 nM
COc1ccc2c(c1)NC(=O)/C2=C/c1cc(OC)c(OC)c(OC)c1,IC50,MDA-MB-231,0.88 nM
COc1ccc2c(c1)oc(=O)n2Cc1cc(OC)c(OC)c(OC)c1,IC50,MDA-MB-231,4520 nM
same,IC50,Tubulin,> 40 µM
same,IC50,PC-3,4490 nM
COc1ccc2c(c1)[nH]c(=O)n2C(=O)c1cc(OC)c(OC)c(OC)c1,IC50,MDA-MB-231,108 nM
same,IC50,Tubulin,19.14 µM
same,IC50,PC-3,126 nM
